Only some compounds are listed: those with a hit (about 1.7% of all), similar ones and a draw of the others.
SR-BI DiI-HDL act – SR-BI HDL lipid transfer activation | activation, % at 12.5 µM | CHO ldlA[mSR-BI] cells, DiI-HDL uptake fluorescence, 3 h; 100 = double the neutral-control signal | AID 504775 | actives 0.096% (n = 320,000);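 active = mean replicate activation of at least 60% and every replicate at or above 60%; inconclusive = mean or all-replicate condition met, but not both; inactive = mean below 60% and not all replicates reaching 60%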
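Assay system: CHO ldlA[mSR-BI] cells, LDL receptor-null, SR-BI overexpressing; medium: Ham's F12 with 0.5% BSA, HEPES 25 mM, pH 7.4; also added: DiI-HDL 10 µg/mL; timing: 3 h uptake period with compound, 37 °C; signal: DiI fluorescence, bottom read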
SR-BI HDL uptake – blocks mouse SR-BI lipid uptake from DiI-HDL | Q61009 | ldlA[mSR-BI] CHO cells, DiI-HDL uptake fluorescence, 3 h | inhibition, % at 12.5 µM | actives 0.96% (n = 320,000);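 active = mean replicate inhibition of at least 70% and a set share of replicates each scoring 70 or more; inconclusive = meets just one of the two criteria; inactive = fails both criteria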
CaV13 FRET inh – Disruptors of the CACNA1D IQ motif to Ca2+-dependent inactivation inhibitor domain association, primary screening, Förster resonance energy transfer in intact living …. HEK cells, CFP/YFP FRET ICDI-IQ, plate reader, 10 min; percent FRET-ratio fall versus neutral wells. inhibition, % at 12.3 µM. actives 0.098% (n = 340,000). AID 743397;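 active = mean replicate inhibition of at least 30% and at least 1% of replicates passing that level; inconclusive = only one of the two criteria is met; inactive = neither criterion is met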
Vif inh – blocks HIV Vif function. inhibition, % at 7.49 µM. actives 0.35% (n = 340,000). HEK293T cells, Vif self-association by quenched fluorescence, imaging, 24 h; in the data active = inhibition above about 50%, passing the limit was not always enough; inconclusive = no clear call, values can overlap the other calls; inactive = below about 31%
NTR1 ag – agonists of human neurotensin receptor NTR1 | actives 0.17% (n = 330,000) | activation, % at 20 µM | NTR1-U2OS beta-arrestin-GFP spot imaging, agonist mode | P30989 | AID 493036;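 active = activation at or above 40% of the spot to cytoplasm intensity ratio, with at least 20 cells analyzed; inconclusive = wells under 20 cells, flagged as cytotoxic or low count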
Target sequence (P30989 whole entry, looked up): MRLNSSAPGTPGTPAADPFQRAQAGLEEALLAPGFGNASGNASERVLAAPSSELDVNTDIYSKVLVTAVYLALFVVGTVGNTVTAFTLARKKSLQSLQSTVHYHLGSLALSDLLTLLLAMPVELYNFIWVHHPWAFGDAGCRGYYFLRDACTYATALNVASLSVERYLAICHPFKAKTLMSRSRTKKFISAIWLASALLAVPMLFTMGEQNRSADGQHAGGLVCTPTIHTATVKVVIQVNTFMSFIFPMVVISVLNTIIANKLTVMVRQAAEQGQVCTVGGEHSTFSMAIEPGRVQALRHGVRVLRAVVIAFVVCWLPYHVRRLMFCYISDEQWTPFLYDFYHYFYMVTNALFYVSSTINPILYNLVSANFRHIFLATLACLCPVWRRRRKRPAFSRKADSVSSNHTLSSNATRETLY
V-ATPase pHluor – yeast V-ATPase proton transport regulation by pHLuorin; AID 504577; response, % at 10 µM; actives 0.37% (n = 350,000); S. cerevisiae, pHLuorin cytosolic pH fluorescence; in the data active = response mostly above about 7.3%, no sharp cut-off; inactive = mostly below about 5.4%; also: actives read high
Hits are given with their value; i = inactive; ? = inconclusive; nt = not tested or not shown; + = active, no number; ! = a repeat was not active.

SMILES	SR-BI DiI-HDL act	SR-BI HDL uptake	CaV13 FRET inh	Vif inh	NTR1 ag	V-ATPase pHluor
COc1cc(NC(=O)Cn2c(=O)n(-c3cccc(C)c3)c(=O)c3c(C)c(C)sc32)cc(OC)c1	i	i	i	i	i	i
CCCCS(=O)(=O)N1CCCc2nc(-c3ccc(F)cc3)ccc21	nt	nt	i	nt	nt	nt
Cc1ccc(/C=C/C(=O)c2ccc([N+](=O)[O-])o2)cc1	nt	nt	i	nt	i	nt
CCOc1ccc(CNC(=O)CCCc2cn(C)c3ccccc23)cc1	i	85	i	i	i	i
COCCCN1CC(=O)N2C(c3cccc(C)c3)c3[nH]c4ccccc4c3C[C@H]2C1=O (stereo not given in full)	i	76	i	i	i	i
COc1ccc(-c2cc(C(F)(F)F)nc(SCC(=O)NCc3ccco3)n2)cc1OC	i	80.9	nt	i	i	i
O=C1C2C3C=CC(C3)C2C(=O)N1/N=C/c1cn(Cc2ccccc2)c2ccccc12 (stereo not given)	i	i	i	i	i	13.5
COc1ccc(-c2cn3c(C)c(C(=O)Nc4ccncc4)sc3n2)cc1	i	83	i	i	i	i
CN1CCc2c(sc(NC(=O)c3cc(Cl)sc3Cl)c2C(N)=O)C1	nt	nt	+	161	i	nt
CCCOc1ccc(C(=O)N(CC(C)C)c2c(N)n(Cc3ccccc3)c(=O)[nH]c2=O)cc1	i	i	i	i	i	i
COc1ccc(C(=O)Nc2ccc(NC(=O)c3cc(OC)c(OC)c(OC)c3)cn2)cc1	i	77	i	i	i	i
CCOc1cc(/C=C2/NC(=S)NC2=O)ccc1OCc1ccc([N+](=O)[O-])cc1	i	72.8	nt	i	i	i
CCOC(=O)COn1c2c(c3c4no[n+]([O-])c4ccc31)CCCC2	i	i	nt	i	i	i
OCC[C@@H]1C[C@H](O)[C@@H](O)[C@@]2(OCCc3cc(Cl)ccc32)O1	nt	nt	i	i	nt	nt
O=C(Nc1ccccc1N1CCN(c2ccccc2)CC1)c1ccccc1F	i	75	i	i	i	i
Cc1ccc(OCCSc2nc(NC(C)C)nc(NC(C)C)n2)cc1	i	i	i	nt	i	i
CCN(CC(=O)NCc1ccc(Cl)cc1)S(=O)(=O)c1ccc(F)cc1	i	i	i	i	i	i
O=C(c1ccco1)N1CCN(C2CN(Cc3cn(Cc4ccccc4C(F)(F)F)nn3)S(=O)(=O)C2)CC1 (stereo not given)	nt	nt	i	nt	nt	nt
C=CCN=C1NC(c2ccccc2C(F)(F)F)C(C(=O)OC)=C(C)N1Cc1cccc(C(F)(F)F)c1 (stereo not given)	nt	nt	i	nt	nt	nt
COc1ccc(/C=C2\CN(Cc3ccccc3)C/C(=C\c3ccc(OC)c(O)c3)C2=O)cc1O	i	i	i	59	i	i
O=[N+]([O-])c1cccc(-c2csc(N/N=C/c3cccc(O)c3)n2)c1	i	101	i	i	i	i
O=C(CCNC(=O)c1ccco1)Nc1ccc(OC(F)(F)F)cc1	nt	nt	i	111	i	i
COCCNC(=O)c1c[nH]c2ccc(S(=O)(=O)N(C)c3ccc(C)c(C)c3)cc2c1=O	i	i	i	i	i	i
CC1CCN(C(=O)c2nc[nH]c2C(=O)N2CCc3ccccc3C2)CC1	i	i	i	i	i	i
COc1ccc(-c2c(-c3cc(OC)cc(OC)c3)n(C)c3ccc(-c4cnc(OC)nc4)cc23)cc1	i	i	i	i	i	i
SMILES	SR-BI DiI-HDL act	SR-BI HDL uptake	CaV13 FRET inh	Vif inh	NTR1 ag	V-ATPase pHluor
Fc1ccc(-n2c(CN3CCCCC3)n[nH]c2=S)cc1	i	i	i	i	i	14
Cc1cc(NC(=O)c2cc(-c3ccc(C)c(C)c3)nc3ccccc23)no1	i	i	i	i	i	i
Cc1ccc(/C=N/c2sc3c(c2C#N)CCCCC3)o1	i	i	i	i	i	i
Cc1cc(NC(=O)Nc2ccc(F)c(Cl)c2)no1	i	i	i	i	i	i
COc1ccc(NC(=O)/C(C#N)=C/c2ccc(OCCN3CCOCC3)c(OC)c2)c(OC)c1	i	75	nt	i	i	i
CCCCC(CC)CN=C(N)NC(N)=NCCCCCCN=C(N)NC(N)=NCC(CC)CCCC (stereo not given)	i	i	nt	i	i	84.3
O=C1c2cccc3c(N4CCCCC4)ccc(c23)C(=O)N1c1cccc(O)c1	i	i	i	185.4	i	i
Oc1ccc(-c2nc(-c3ccc(O)c(O)c3)cs2)cc1	i	i	i	64	i	i
O=C(C(=O)N1CCC(CNC(=O)c2sc3ccccc3c2Cl)CC1)c1cccs1	nt	nt	i	nt	nt	nt
COc1cc(NC2CCCCC2O)c2nc(-c3ccc(Cl)cc3)ccc2c1 (stereo not given)	i	80	i	?	i	i
COc1cc(/C=C/C(=O)c2ccc(C)c([N+](=O)[O-])c2)cc(OC)c1O	i	i	i	i	i	i
COc1ccc(-c2nc(NC(=O)c3[nH]c(C)c(C(C)=O)c3C)sc2C)cc1	i	76	i	i	i	i
O=S(=O)(c1ccccc1)N(F)S(=O)(=O)c1ccccc1	i	i	i	59	i	i
COc1ccc(C(=O)NC(=S)Nc2nc(-c3ccc(OC)c(Br)c3)cs2)cc1Br	i	i	i	i	i	i
Cc1ccc(S(=O)(=O)NCC2CCN(C(=O)C(=O)c3cccs3)CC2)cc1	nt	nt	i	nt	nt	nt
CC(C)OC(=O)Nc1ccc2c(c1)N(C(=O)CCN1CCOCC1)c1ccccc1CC2	62.7	i	i	i	i	i
CCOc1cccc(C(=O)Nc2nc(-c3ccc(S(=O)(=O)N4CCOCC4)cc3)cs2)c1	i	78.6	nt	i	i	i
CCOc1ccccc1NC(=O)c1ccc(S(=O)(=O)N2CCCCC2)cc1	i	76	i	i	i	i
O=C1CCC/C(=N/NC(=O)c2ccc(NS(=O)(=O)c3cccs3)cc2)C1	i	i	i	52	i	i
O=C(Nc1ccccc1N1CCOCC1)C1CCN(S(=O)(=O)c2ccccc2F)CC1	214.3	i	i	i	i	i
CN(C)C(=O)CCc1ccc2c3c([nH]c2c1)[C@]1(CCC2CCCC2)[C@@H](C(=O)N2CCOCC2)C[C@H](CC(=O)NCc2cccc(C(F)(F)F)c2)C(=O)N1CC3	i	i	i	i	i	i
CC(=O)c1cnc(-c2ccccc2Cl)s1	i	i	i	57	i	i
COc1ccc(C(C#N)N2N=C(c3ccccc3)CC2c2ccccc2)cc1OC (stereo not given)	i	i	i	i	i	i
COC(=O)c1cc(C(=O)NCC2CCCCC2)cc([N+](=O)[O-])c1	i	i	i	i	i	i
Cc1ccc(Oc2nnc(-c3ccc(C)cc3)c3ccccc23)cc1	i	i	i	i	i	i
O=C(CN1CCN(Cc2ccccc2Cl)C1=O)NCCCN1CCOCC1	i	i	i	i	i	i
CCNC(=S)Nc1cc2oc3ccccc3c2cc1OC	i	84	nt	i	i	i
Cc1c(Cl)cccc1N=Cc1ccc([N+](=O)[O-])s1	i	i	i	i	i	20.3

Compound activity: PubChem BioAssay, several laboratories
